# High-throughput results from PubChem BioAssay.
# MrgX1 PAM: human MrgX1 positive allosteric modulation, primary screen | MrgX1-HEK293, Fluo-4 calcium flux, FDSS; hits give high values | B-score at 10 µM | hit rate 0.63% among 310,000 | AID 588675;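 active = plate-corrected calcium response at least 3 library SD above typical, normal starting fluorescence, not activating the receptor alone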;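 note: compound read alongside a low EC10 to EC30 dose of BAM8-22 agonist; peak minus trough fluorescence over baseline measured at the second addition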
# RGS4 pot: RGS4 potentiation or activation | AID 463111 | hit rate 0.92% among 310,000 | HEK293 M3R/inducible RGS4, carbachol calcium flux Fluo4; hits give low values | B-score at 10 µM;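 active = B-score of the integrated calcium signal more than 4 SD below the library mean, with starting fluorescence not abnormally high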;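 note: negative B-score means reduced calcium response which marks RGS4 activation or potentiation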
#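 Detection: kinetic calcium fluorescence imaging with Fluo4-AM dye, 2 µM / Material: HEK293 cells with stable M3R and inducible RGS4 / Schedule: recording 10 s baseline at 1 Hz, 100 s post-agonist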
# MrgX1 agonist: agonists of human MrgX1 receptor | Q96LB2 | MrgX1-HEK293 cells, Fluo-4 calcium fluorescence, agonist mode; hits give high values | B-score at 10 µM | hit rate 0.44% among 310,000;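 active = calcium response B-score plate-corrected fluorescence ratio at least 3 library SD, with starting fluorescence B-score inside 5 SD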
#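 Material – MrgX1-expressing HEK293 cells · Input – 15,000 cells seeded per well · Dosing – compound as first of three additions · Times – overnight seeding, then 1 h dark dye loading · Measured by – kinetic Fluo-4 NW fluorescence of intracellular calcium · Read-out – B-scored fluorescence response ratio · Benchmarks – positive and negative control wells on each plate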
# MrgX1 antagonist: blocks BAM8-22 activation of human MrgX1 receptor; AID 588676; hit rate 1.3% among 310,000; MRGX1-HEK293 calcium flux, Fluo-4, BAM8-22 antagonism; hits give low values; Q96LB2; B-score at 10 µM;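 active = calcium-response B-score plate-corrected more than 3 library SD below zero, starting fluorescence within 5 deviations, no agonist response on first addition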;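 note: peak minus trough fluorescence over baseline after final BAM8-22 challenge near maximal dose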
# RGS4 block: human RGS4 inhibition. P49798. hit rate 0.45% among 310,000. HEK293 M3R/RGS4 inducible, Fluo-4 calcium flux; hits give high values; triggered by carbachol at its EC20. B-score at 10 µM. AID 463165;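 active = B-score, a plate-corrected calcium signal, over three deviations above library mean, with baseline fluorescence within five deviations of library mean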;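 note: RGS4 expression induced by doxycycline in cells with stable M3 receptor; B-score is computed from the integrated fluorescence ratio over baseline after carbachol; higher B-score means a larger calcium signal and so more RGS4 inhibition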
# Target sequence (P49798 whole entry, looked up): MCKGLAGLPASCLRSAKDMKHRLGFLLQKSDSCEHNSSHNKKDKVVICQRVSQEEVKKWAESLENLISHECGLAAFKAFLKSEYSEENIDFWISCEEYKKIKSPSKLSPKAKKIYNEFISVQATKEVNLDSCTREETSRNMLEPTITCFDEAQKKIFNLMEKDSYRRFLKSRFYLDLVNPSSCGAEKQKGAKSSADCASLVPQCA
# RGS4 act valid: RGS4 activation, validation assay. shares compounds with RGS4 pot. HEK293 M3R/RGS4 inducible, carbachol calcium flux Fluo4. inhibition, % at 10 µM. hit rate 89% among 1,100;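 active = inhibition above 3 SD of the buffer control wells, cut at about 41% in these data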;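 note: signal is the integrated peak-minus-minimum Fluo4 fluorescence over baseline ratio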
# M3R Ca counter: counter-screen for RGS4 activators: effect in non-induced cells; shares compounds with RGS4 pot; HEK293 M3R non-induced RGS4, Fluo4 calcium flux; after carbachol challenge at its EC90; inhibition, % at 10 µM; hit rate 82% among 1,100;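 active = inhibition exceeding 3 SD of buffer-only control wells, cut at about 26% in these data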;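 note: percent drop in integrated peak-minus-baseline over baseline Fluo4 ratio after carbachol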
# * = called active by the depositor; i = inactive; · = no result given. Most compounds without a hit are left out; they make up all but 3.5% or so of the library.
SMILES,MrgX1 PAM,RGS4 pot,MrgX1 agonist,MrgX1 antagonist,RGS4 block,RGS4 act valid,M3R Ca counter
Cc1cc(OCC(=O)Nc2ccc(S(=O)(=O)N3CCN(C)CC3)cc2)ccc1Cl,i,-8.3*,i,i,i,0.0,0.0
CCn1cc(CN2CCC(n3nccc3NC(=O)c3ccc(OC)cc3)CC2)cn1,i,-7.72*,i,i,i,66.0*,83.8*
CCC(C)NCCOc1ccc(C(C)(C)c2ccccc2)cc1 (centres undefined),i,-7.78*,i,i,i,79.0*,33.8*
Cc1ccccc1Cc1c(C)nc2nc(SCC(=O)NCCCN3CCCC3)nn2c1C,i,-8.73*,i,i,i,72.5*,36.8*
COc1ccc(-c2csc3ncnc(N4CCN(c5ccccc5OC)CC4)c23)cc1,i,-8.6*,i,i,i,86.0*,48.8*
CCc1ccc(OCC(=O)Nc2ccc(-c3cc4ccccc4oc3=O)c(OC)c2)cc1,i,i,i,i,i,·,·
CCN1CCN(C(=O)/C(C#N)=C/c2ccc(OC(F)F)cc2)CC1,i,i,i,i,i,·,·
COc1ccc(N(C(=O)Nc2ccc(Cl)cc2)C2=NCCC2)cc1,i,-10.2*,i,i,i,78.5*,37.8*
O=C(c1ccccc1)N1CCN(c2ncccn2)CC1,i,i,i,i,i,·,·
N#Cc1ccccc1OCCCN1CCC(Cc2ccccc2)CC1,i,-8.72*,i,i,i,82.0*,38.8*
CC1Cc2ccccc2N1C(=O)COc1ccc2c(c1)OCO2 (centres undefined),i,i,i,i,i,·,·
O=C(Nc1nnc(SCC(=O)N2CCCC2)s1)C1CC(=O)N(c2ccc(F)cc2)C1 (centres undefined),i,i,i,i,i,·,·
O=C(/C=C/c1ccc(S(=O)(=O)N2CCOCC2)cc1)NCc1ccccc1Cl,i,i,i,i,i,·,·
COc1cccc(-c2nn(-c3ccc(C)cc3)cc2C(=O)N2CCc3cc(OC)c(OC)cc3C2)c1,i,-9.2*,i,i,i,45.0*,0.0
N#Cc1c(-c2ccc(F)cc2)cc(-c2cccnc2)nc1N,i,i,i,i,i,·,·
CCC(C)Sc1cc(-c2nc3ccc(C)cn3c2NCc2ccccc2)ccc1OC (centres undefined),i,i,i,i,i,·,·
COC(=O)C(NC(=O)COc1ccccc1)(Nc1nc2c(s1)CCCC2)C(F)(F)F (centres undefined),i,-12*,i,i,i,80.5*,32.8*
O=C(Nc1ccccc1)Nc1cc(Cl)cc(Cl)c1,i,-8.28*,i,i,i,62.5*,83.8*
S=C(NCc1ccco1)N1CCN(C(c2ccccc2)c2ccccc2)CC1,i,-9.76*,i,i,i,65.5*,0.0
CN1Cc2cccc3c2C(Cc2ccccc2S3)C1 (centres undefined),i,i,i,i,i,·,·
COc1ccc(OC)c(/C=N/NC(=O)CCN2CCN(C(c3ccccc3)c3ccccc3)CC2)c1,i,-10.8*,i,i,i,92.5*,93.8*
CCOC(=O)COc1nc(-c2ccccc2)cc(-c2ccco2)c1C#N,i,-7.74*,i,i,i,88.0*,54.3*
Clc1ccc(Nc2ccc(NCc3ccccc3)nn2)cc1,i,-7.57*,i,i,i,0.0,0.0
Nc1cccc(Oc2ccc3c(c2)C(=O)N(CC2CCCO2)C3=O)c1 (centres undefined),i,i,i,i,i,·,·
